Series [1] can be described thus: Human plasma protein binding. Type of series: in vitro ADME. The note with it: fraction unbound.
Series [2] in a line: Mouse liver microsome stability / intrinsic clearance. The note with it: for CLint scaled: mouse, liver microsomes. Format: in vitro ADME.
Series [3] in a line: Human liver microsome stability / intrinsic clearance. Format: in vitro ADME. As to conditions: for CLint scaled: human, liver microsomes.
The next series in a line: Metabolite ID study. Type of series: in vitro ADME.
Another series concerns 6-OHDA mouse model. The note with it: 6-OHDA mouse model ref 13; cited from earlier work.
Series [4] deals with other dopamine receptors (D1-3,5). The series can be described thus: Binding at other dopamine receptors. The arrangement: species or system human. The procedure, abridged:
(§1)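 Ki from competitive inhibition of radioligand binding in membranes from HEK293 cells stably expressing the human receptor. [3H]N-methylspiperone was used for D2R, D3R and D4R, and [3H]SCH23390 for D1R and D5R.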

The next series addresses T1, hD4R (Homo sapiens, UniProt P21917).
T1 sequence (P21917 1-419): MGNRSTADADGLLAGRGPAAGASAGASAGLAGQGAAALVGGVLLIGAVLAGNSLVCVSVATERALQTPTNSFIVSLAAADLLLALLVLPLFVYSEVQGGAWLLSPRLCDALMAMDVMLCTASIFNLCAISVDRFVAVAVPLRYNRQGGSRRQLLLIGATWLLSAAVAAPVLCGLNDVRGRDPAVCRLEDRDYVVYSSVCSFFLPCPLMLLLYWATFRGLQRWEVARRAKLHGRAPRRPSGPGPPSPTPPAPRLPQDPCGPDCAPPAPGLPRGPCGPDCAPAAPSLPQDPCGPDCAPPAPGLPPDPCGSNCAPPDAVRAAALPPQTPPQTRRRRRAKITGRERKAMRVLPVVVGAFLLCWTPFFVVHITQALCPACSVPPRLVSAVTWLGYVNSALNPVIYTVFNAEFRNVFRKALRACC
The series can be described thus: D4R competitive radioligand binding. In short, it runs like this: as §1

The next series in a line: In vivo rat cassette PK. As to conditions: iv, 0.25 mg/kg.
The next series in a line: Mouse plasma stability. Type of series: in vitro ADME.

As for `COc1ccc(CN2CCO[C@H](COc3ccccc3)C2)cc1F` [Compound 1, reference compound], the “Plasma Protein Binding (%fu) hPPB” value in [1] was found to be 3.1 %fu. For the same molecule, in [2], the “Mouse liver microsome stability” value was “highly unstable” and the CLint scaled stood at 2130 mL/min/kg. The “Human liver microsome stability” value in series [3] is recorded as “highly unstable”. For the same molecule, the “Major metabolic liability (metabolite ID)” value in “Metabolite ID study” is listed as “N-dealkylation”. Besides, the “Dyskinesia AIM (abnormal involuntary movement) scores” value in the series with 6-OHDA mouse model was “dose-dependent reduction”.

On to `COc1ccc(CN2CCC[C@H](OCc3cccc(F)c3)C2)cc1F` [Compound 8a], for which the “Selectivity against the other dopamine receptors” value (“Selectivity” for short) in series [4] is “selective”.

Take `COc1ccc(CN2CCC[C@H](OCc3ccc(F)c(F)c3)C2)cc1F` [Compound 8b]: the CLint scaled in [2] stood at 1260 mL/min/kg; in [3] it was 272 mL/min/kg.

On to `COc1ccc(CN2CCC[C@@H](OCc3ccc(F)c(C)c3)C2)cc1F` [Compound 8d], for which the “Fold less active, (R)-enantiomer vs (S)-enantiomer at D4” value at hD4R was determined as 15 fold.

Turning to `Fc1ccc(CO[C@H]2CCCN(Cc3cn4ccccc4n3)C2)cc1F` [Compound 8i], the figures for the CLint scaled in series [2] and in series [3] were 1400 mL/min/kg and 689 mL/min/kg, respectively.

With `Fc1cccc(CO[C@H]2CCCN(Cc3ncn4ccccc34)C2)c1` [Compound 8n], the “D4 activity” value on hD4R was “much less active or inactive”.

For the molecule `Fc1ccc(CO[C@H]2CCCN(Cc3ncn4ccccc34)C2)cc1F` [Compound 8o], the CLint scaled turned out to be 5370 mL/min/kg in [2] and 622 mL/min/kg in series [3].

As for `FC(F)(F)Oc1cccc(CO[C@H]2CCCN(Cc3ncc4ccccn34)C2)c1` [Compound 8q], at hD4R, the “D4 activity” value was “much less active or inactive”.

For the molecule `Cc1cccc(CO[C@H]2CCCN(Cc3ncc4ccccn34)C2)n1` [Compound 8r], on hD4R, the “D4 activity” value was “much less active or inactive”.

In the case of `Fc1cccc(COC2CCN(Cc3cn4ccccc4n3)CC2)c1` [Compound 9a], in series [2], the “Mouse liver microsome stability” value was “modestly stable” and the CLint scaled was 380 mL/min/kg. Besides, in series [3], the “Human liver microsome stability” value is given as “stable” and the CLint scaled is less than 23.1 mL/min/kg. Besides, the “Fold improvement of D4 activity vs 3-O-derivative” value at hD4R is given as 10 fold.

For the molecule `Fc1ccc(COC2CCN(Cc3cn4ccccc4n3)CC2)cc1F` [Compound 9b], in series [2], the “Mouse liver microsome stability” value is reported as “modestly stable” and the CLint scaled came out at 158 mL/min/kg. For the same molecule, in [3], the “Human liver microsome stability” value is recorded as “stable” and the CLint scaled is less than 20 mL/min/kg. This molecule yielded a clearance in “In vivo rat cassette PK” of 116 mL/min/kg.

Regarding `FC(F)(F)c1cccc(COC2CCN(Cc3cn4ccccc4n3)CC2)c1` [Compound 9c], the CLint scaled in series [2] amounted to 310 mL/min/kg; in [3], 44.6 mL/min/kg.

`Fc1cc(COC2CCN(Cc3cn4ccccc4n3)CC2)ccc1Cl` [Compound 9d]: the CLint scaled came out at 96.8 mL/min/kg in [2] and 44.1 mL/min/kg in series [3]. The molecule further yielded a clearance in the series “In vivo rat cassette PK” of 134 mL/min/kg.

For `Fc1cc(COC2CCN(Cc3ncc4ccccn34)CC2)ccc1Cl` [Compound 9e], in [2], the “Mouse liver microsome stability” value is listed as “not as stable” and the CLint scaled came to 917 mL/min/kg. Also, in series [3], the “Human liver microsome stability” value is given as “not as stable” and the CLint scaled was 212 mL/min/kg.

With `Fc1cccc(COC2CCN(Cc3ncn4ccccc34)CC2)c1` [Compound 9h], in series [2], the “Mouse liver microsome stability” value is recorded as “not as stable” and the CLint scaled came out at 1260 mL/min/kg. Further, in series [3], the “Human liver microsome stability” value was “not as stable” and the intrinsic metabolic clearance (CLint scaled) worked out at 340 mL/min/kg.

For `Cc1nc(CN2CCC(OCc3cccc(C(F)(F)F)c3)CC2)c2ccccn12` [Compound 9i], the CLint scaled in [2] stood at 272 mL/min/kg; in series [3], 85.3 mL/min/kg.

Regarding `Cc1nc(CN2CCC(OCc3ccc(Cl)c(F)c3)CC2)c2ccccn12` [Compound 9j], the CLint scaled in series [2] came out at 140 mL/min/kg; in [3], 114 mL/min/kg.

On to `Fc1cc(COC2CCN(Cc3ccc4[nH]cnc4c3)CC2)ccc1Cl` [Compound 9l], for which the CLint scaled amounted to 90.4 mL/min/kg in series [2] and 48.3 mL/min/kg in series [3]. In addition, in “In vivo rat cassette PK”, the clearance was determined as 199 mL/min/kg.

In the case of `FC(F)(F)c1cccc(COC2CCN(Cc3ccc4[nH]cnc4c3)CC2)c1` [Compound 9m], the intrinsic clearance (CLint scaled) in series [2] is 76.4 mL/min/kg; in series [3], 32.9 mL/min/kg.

For `Fc1ccc(COC2CCN(Cc3ccc4[nH]cnc4c3)CC2)cc1F` [Compound 9n], the figures for the CLint scaled in series [2] and in series [3] were 93.9 mL/min/kg and less than 20 mL/min/kg, respectively. For the same molecule, the clearance in “In vivo rat cassette PK” was determined as 235 mL/min/kg.

In the case of `Cn1cnc2cc(CN3CCC(OCc4cccc(C(F)(F)F)c4)CC3)ccc21` [Compound 9p], the CLint scaled in [2] was determined as 85.2 mL/min/kg; in series [3], 63.3 mL/min/kg. The same molecule gave a clearance in “In vivo rat cassette PK” of 107 mL/min/kg.

For the molecule `Cn1ncc2cc(CN3CCC(OCc4ccc(F)c(F)c4)CC3)ccc21` [Compound 9u], the CLint scaled in series [2] is 104 mL/min/kg. In “In vivo rat cassette PK”, this molecule displayed a clearance of 140 mL/min/kg.

Consider `Cn1ncc2cc(CN3CCC(OCc4ccc(Cl)c(F)c4)CC3)ccc21` [Compound 9v], for which the figures for the CLint scaled in [2] and in series [3] were 85.3 mL/min/kg and 42.7 mL/min/kg, respectively.

`Cn1ncc2cc(CN3CCC(OCc4cccc(C(F)(F)F)c4)CC3)ccc21` [Compound 9w]: the CLint scaled came to 85.2 mL/min/kg in series [2] and 63.3 mL/min/kg in series [3].

With `Fc1ccc(COC2CCN(Cc3cc4ccc(Cl)cc4[nH]3)CC2)cc1F` [Compound 9y], the results for the CLint scaled in series [2] and in series [3] were 83.2 mL/min/kg and 23.5 mL/min/kg, respectively. In addition, the C0 in “In vivo rat cassette PK” stood at 36.9 ng/mL.

For the molecule `FC(F)(F)c1cccc(COC2CCN(Cc3cc4ccc(Cl)cc4[nH]3)CC2)c1` [Compound 9z], the CLint scaled was 71.5 mL/min/kg in series [2] and 26.9 mL/min/kg in [3].

On to `Cc1c(Cl)cccc1NC(=O)CN1CCC(OCc2ccc(F)c(F)c2)CC1` [Compound 11a], for which the CLint scaled in series [2] was 287 mL/min/kg. Moreover, the CLint scaled in [3] turned out to be 145 mL/min/kg. In “In vivo rat cassette PK”, this molecule displayed a C0 of 91 ng/mL and a clearance of 22 mL/min/kg. In addition, in series [4], the “Selectivity” value is “selective for D4”.

In the case of `Cc1cc(NC(=O)CN2CCC(OCc3ccc(F)c(F)c3)CC2)ccc1F` [Compound 11d], the “Mouse plasma stability” value in “Mouse plasma stability” is “not stable”. The “Plasma stability (footnote symbol in mPPB column)” value in “Mouse plasma stability” (mouse plasma) is given as “c”. Besides, in series [2], the “Mouse liver microsome stability” value is “moderately stable” and the CLint scaled came out at 306 mL/min/kg. In addition, in series [3], the “Human liver microsome stability” value is recorded as “moderately stable” and the CLint scaled is 49.5 mL/min/kg. In [4], the “Selectivity” value is recorded as “selective for D4”.

The values above are taken from PMC8966054 (Bioorganic & medicinal chemistry letters, 2022).
